The values below come from publication PMC7241432 (ACS infectious diseases, 2019).

Data set [1] has as its system luxAB (luciferase) containing strain of Mtb H37Rv. The data set is classed as cell-based, Mycobacterium tuberculosis. The settings on record: hypoxic conditions, control.
Data set [2] has as its target T1, BlaC (Mycobacterium tuberculosis, UniProt P9WKD3).
T1 sequence (P9WKD3 35-307): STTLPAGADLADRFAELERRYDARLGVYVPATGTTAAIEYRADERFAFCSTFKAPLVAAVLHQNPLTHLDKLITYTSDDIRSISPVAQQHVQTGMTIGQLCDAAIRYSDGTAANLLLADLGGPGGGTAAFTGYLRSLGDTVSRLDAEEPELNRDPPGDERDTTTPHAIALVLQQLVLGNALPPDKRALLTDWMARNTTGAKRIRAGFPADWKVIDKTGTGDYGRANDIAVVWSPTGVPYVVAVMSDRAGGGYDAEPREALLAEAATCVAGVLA
The data set is classed as biochemical. The settings on record: 100 μM compound, 1 μM BlaC, 10 min.

Data set [3] deals with Mtb. The settings on record: 14-day exposure of hypoxic Mtb, plus clavulanate; cited from earlier work.
Data set [4] can be described thus: Stability / PYR release in cell-free medium. The data set is classed as physicochemical. The essentials: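 PYR measured colorimetrically: cell-free medium (R or nitrite-containing NR medium) mixed 1:1 with 0.01 M ferric nitrate in 0.1 N sulfuric acid and shaken 5–10 min at room temperature. Fe3+–PYR complex read by absorbance at 600 nm. Concentration taken from a linear sodium-PYR standard curve. Free PYR followed over 24 h (R medium) and 48 h (NR medium).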

Data set [5] has as its system Mtb strain H37Rv. Nature of the data set: microbe, parasite or virus in culture. The data set is classed as cell-based, Mycobacterium tuberculosis. The following applies: for MBC: Mycobacterium tuberculosis, H37RV.
The test system of data set [6] is Mtb. The data set is classed as cell-based, Mycobacterium tuberculosis.
The subject of data set [7] is methicillin-sensitive S. aureus. The data set is described as follows: Antimicrobial spectrum MIC90, MSSA. The data set is classed as cell-based. The settings on record: Staphylococcus aureus, 24 h.

In brackets after ≈: the same amount, converted by molar mass. Read-outs that look alike come from different tables or passages of the source.

Usually MIC90 stands for an inhibitory concentration at the 90% level, which refers to growth in some studies and to a panel of isolates in others. A lower MIC90 goes with higher susceptibility.

Consider `CO[C@H]1/C=C/O[C@@]2(C)Oc3c(C)c(O)c4c(O)c(c(/C=N/N5CCN(C)CC5)c(O)c4c3C2=O)NC(=O)/C(C)=C\C=C\[C@H](C)[C@H](O)[C@@H](C)[C@@H](O)[C@@H](C)[C@H](OC(C)=O)[C@@H]1C` [rifampicin], for which, in data set [1], the “activity in LORA” value is on record as “lost activity”.

Turning to `CC(=O)OCC1=C(C(=O)O)N2C(=O)[C@@H](NC(=O)Cc3cccs3)[C@H]2SC1` [cephalothin], in data set [2], the “UV-visible absorption spectrum after incubation with BlaC” value was “did not change”.

`C[C@@H](O)[C@H]1C(=O)N2C(C(=O)O)=C(S[C@@H]3CN[C@H](C(=O)N(C)C)C3)[C@H](C)[C@H]12` [meropenem]: the “reduction in colony-forming units (CFUs)” value in data set [3] was “ca. 1 order of magnitude”.

Consider `O=C(O)CSc1cccc[n+]1[O-]` [Compound 10, 2-(carboxymethylthio)pyridine-N-oxide], for which, in data set [4] (Fe3+-PYR complex, absorbance at 600 nm), the “PYR release in cell-free medium” value is given as “not released”.

Turning to `[O-][n+]1ccccc1S` [PYR, pyrithione], the “potency relative to cephalosporin 1a” value in data set [5] is recorded as “equipotent on a molar basis”. For the same molecule, the MBC in data set [5] (read-out: MBC NR CARA) came to 1.25 µM (≈ 0.159 µg/mL); in data set [5] (read-out: MBC NR CARA + 25 μM Clav), 1.25 µM; in data set [5] (read-out: MBC R CARA) it was 1.25 µM (≈ 0.159 µg/mL); in data set [5] (read-out: MBC R CARA + 25 μM Clav) it was 1.25 µM. Also, the “reduction of CFU of R Mtb” value in data set [6] is on record as > 5 orders of magnitude. For the same molecule, in data set [6], the “time to reduce CFU of R Mtb by >5 orders of magnitude” value is at most 24 h. Moreover, in data set [4] (NR medium), the “stability of free PYR in the medium used for NR conditions” value was “largely disappeared over 48 h”. Further, in data set [4] (R medium), the “stability of free PYR in the medium used for R conditions” value is on record as “at least 24 h”. For the same molecule, the MIC90 in data set [7] was 25 µM (≈ 3.18 µg/mL).
